Measured values taken from ChEMBL document CHEMBL1157465, “Design, synthesis, and biological evaluation of novel 3-aryl-4-(1H-indole-3yl)-1,5-dihydro-2H-pyrrole-2-ones as vascular endothelial growth factor receptor (VEGF-R) inhibitors” (J Med Chem, 2008).

How the values were obtained:
[1] = organism: Homo sapiens; assay: Antiangiogenic activity in VEGF-induced HLMEC assessed as sprouts per bead at 1.3 uM after 24 hrs by sprouting assay; assay type: functional
Outline: (§1)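 HLMEC seeded on cytodex-3 microcarrier beads and embedded in 3D fibrinogen gel with 20 ng/mL VEGF plus compound at a final 1.3 or 2.6 µM (from 1 mM DMSO stock). Gel polymerised with 0.65 U/mL thrombin and overlaid with MCDB131, 5% FCS, 5% human serum and 200 U/mL Trasylol. Negative control: gel without growth factors. After 24 h, fixed in 1% PFA; sprouts per 50 beads counted microscopically. Triplicates per condition, n = 9 experiments.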

[2] = organism: Homo sapiens; assay: Induction of apoptosis in HDMEC assessed as cleaved caspase 3 at 2.6 uM after 24 hrs; assay type: functional
Outline: (§2)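 HDMEC incubated 24 h with compound. Adherent cells and supernatant harvested together, stained with an antibody to cleaved caspase-3, and analysed by FACS as percent apoptotic cells. Three independent repeats.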

[3] = organism: Homo sapiens; assay: Antiangiogenic activity in VEGF-induced HLMEC assessed as number of sprouts per bead at 2.6 uM after 24 hrs by sprouting assay; assay type: functional; outline: as §1
[4] = organism: Homo sapiens; assay: Induction of apoptosis in HDMEC assessed as cleaved caspase 3 at 1.3 uM after 24 hrs; assay type: functional; outline: as §2
[5] = molecular target: Vascular endothelial growth factor receptor 3 (Homo sapiens, UniProt P35916); assay: Inhibition of human recombinant VEGFR3
Outline: (§3)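 Recombinant human tyrosine kinases (EPHB4, TIE2, VEGF-R2, VEGF-R3), expressed in Sf9 insect cells as GST- or His-fusions, with poly(Glu,Tyr) 4:1 as substrate. Conditions: 1 µM [γ-33P]ATP, pH 7.5 HEPES buffer with Mg/Mn, DTT and vanadate, 30 °C for 80 min, 1% DMSO. Ten concentrations were tested and IC50 came from scintillation counting of incorporated 33P.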

[6] = molecular target: Aurora kinase B (Homo sapiens, UniProt Q96GD4); assay: Inhibition of human recombinant Aurora B
Outline: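 Aurora-A or Aurora-B, human cDNA expressed in Sf9 cells as tagged recombinant protein, phosphorylating Tetra(LRRWSLG). Reactions used 60 mM HEPES pH 7.5, Mg2+/Mn2+ (3 mM each), 1.2 mM DTT, vanadate and 1 µM [γ-33P]ATP, ran 80 min at 30 °C and were stopped with 2% H3PO4.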

[7] = molecular target: Mitogen-activated protein kinase kinase kinase 8 (Homo sapiens, UniProt P41279); assay: Inhibition of human recombinant COT
Outline: (§4)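 Human kinases expressed in Sf9 cells by baculovirus as GST or His fusions and affinity purified. Radiometric 33PanQinase assay: 60 mM HEPES-NaOH pH 7.5, 3 mM MgCl2, 3 mM MnCl2, 3 µM orthovanadate, 1.2 mM DTT, 1 µM [γ-33P]ATP, 50-400 ng enzyme, 1% DMSO; 30 °C, 80 min. Substrates: B-Raf-VE, MEK1 KM; CDK2/CycA, histone H1; CK2-A1, casein; COT, autophosphorylation. IC50 from 10 concentrations; 33Pi incorporation by scintillation.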

[8] = molecular target: Proto-oncogene tyrosine-protein kinase Src (Homo sapiens, UniProt P12931); assay: Inhibition of human recombinant SRC
Outline: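 Human kinases expressed in Sf9 cells via baculovirus as GST or His fusions and affinity purified. 33PanQinase assay in 60 mM HEPES-NaOH pH 7.5, 3 mM MgCl2, 3 mM MnCl2, 3 µM orthovanadate, 1.2 mM DTT, 1 µM [γ-33P]ATP, 1% DMSO; 30 °C, 80 min. Substrates: poly(Glu,Tyr) 4:1 for ERBB2, IGF1-R and SRC; poly(Ala,Glu,Lys,Tyr) 6:2:5:1 for FLT3. IC50 from 10 concentrations by scintillation counting.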

[9] = molecular target: Angiopoietin-1 receptor (Homo sapiens, UniProt Q02763); assay: Inhibition of human recombinant TIE2; outline: as §3
[10] = molecular target: Focal adhesion kinase 1 (Homo sapiens, UniProt Q05397); assay: Inhibition of human recombinant FAK
[11] = molecular target: T1, NUAK family SNF1-like kinase 1 (Homo sapiens, UniProt O60285); assay: Inhibition of human recombinant ARK5
T1 sequence (O60285 whole entry): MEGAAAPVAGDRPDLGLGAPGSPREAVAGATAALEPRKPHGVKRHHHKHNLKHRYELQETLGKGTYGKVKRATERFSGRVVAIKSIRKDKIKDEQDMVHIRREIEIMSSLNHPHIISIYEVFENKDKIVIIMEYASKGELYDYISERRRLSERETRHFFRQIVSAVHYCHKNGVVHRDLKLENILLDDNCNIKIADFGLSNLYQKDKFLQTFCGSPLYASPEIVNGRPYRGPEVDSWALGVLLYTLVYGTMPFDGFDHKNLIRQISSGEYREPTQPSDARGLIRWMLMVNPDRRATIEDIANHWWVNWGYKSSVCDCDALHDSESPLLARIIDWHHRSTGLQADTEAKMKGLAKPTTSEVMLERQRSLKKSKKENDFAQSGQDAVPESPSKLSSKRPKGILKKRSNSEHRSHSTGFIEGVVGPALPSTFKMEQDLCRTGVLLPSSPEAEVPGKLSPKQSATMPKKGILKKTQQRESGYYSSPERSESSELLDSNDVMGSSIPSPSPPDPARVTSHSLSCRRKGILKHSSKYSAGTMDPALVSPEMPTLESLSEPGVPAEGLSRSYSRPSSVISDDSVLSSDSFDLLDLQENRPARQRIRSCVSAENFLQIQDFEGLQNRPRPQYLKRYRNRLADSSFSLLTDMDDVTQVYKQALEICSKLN
Outline: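 Human ARK5 made in Sf9 cells by baculovirus (GST- or His-tagged, affinity-purified) and read by autophosphorylation in a 33PanQinase radiometric assay. Buffer: 60 mM HEPES-NaOH pH 7.5, 3 mM MgCl2, 3 mM MnCl2, 3 µM orthovanadate, 1.2 mM DTT, PEG20000 and 1 µM [γ-33P]ATP.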

[12] = molecular target: Cyclin-dependent kinase 4/cyclin D1 (Homo sapiens, UniProt P11802); assay: Inhibition of human recombinant CDK4/cyclin D1; assay type: protein-complex assay
Outline: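 CDK4/CycD1 (human, baculovirus/Sf9, affinity-purified) with Rb-CTF as substrate. The radiometric FlashPlate assay held 1 µM [γ-33P]ATP in HEPES-NaOH pH 7.5 with 3 mM MgCl2 and 3 mM MnCl2.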

[13] = molecular target: Platelet-derived growth factor receptor beta (Homo sapiens, UniProt P09619); assay: Inhibition of human recombinant PDGFRbeta
[14] = molecular target: Cyclin-dependent kinase 2 (Homo sapiens, UniProt P24941); assay: Inhibition of human recombinant CDK2/cyclin A; outline: as §4
[15] = molecular target: Serine/threonine-protein kinase B-raf (Homo sapiens, UniProt P15056, V600E); assay: Inhibition of human recombinant B-Raf-V600E mutant; outline: as §4
[16] = molecular target: Insulin receptor (Homo sapiens, UniProt P06213); assay: Inhibition of human recombinant INS-R
[17] = molecular target: Ephrin type-B receptor 4 (Homo sapiens, UniProt P54760); assay: Inhibition of human recombinant EPHB4; outline: as §3
[18] = molecular target: Hepatocyte growth factor receptor (Homo sapiens, UniProt P08581); assay: Inhibition of human recombinant MET

Sequence of Proto-oncogene tyrosine-protein kinase Src (P12931 2-536 limits assumed): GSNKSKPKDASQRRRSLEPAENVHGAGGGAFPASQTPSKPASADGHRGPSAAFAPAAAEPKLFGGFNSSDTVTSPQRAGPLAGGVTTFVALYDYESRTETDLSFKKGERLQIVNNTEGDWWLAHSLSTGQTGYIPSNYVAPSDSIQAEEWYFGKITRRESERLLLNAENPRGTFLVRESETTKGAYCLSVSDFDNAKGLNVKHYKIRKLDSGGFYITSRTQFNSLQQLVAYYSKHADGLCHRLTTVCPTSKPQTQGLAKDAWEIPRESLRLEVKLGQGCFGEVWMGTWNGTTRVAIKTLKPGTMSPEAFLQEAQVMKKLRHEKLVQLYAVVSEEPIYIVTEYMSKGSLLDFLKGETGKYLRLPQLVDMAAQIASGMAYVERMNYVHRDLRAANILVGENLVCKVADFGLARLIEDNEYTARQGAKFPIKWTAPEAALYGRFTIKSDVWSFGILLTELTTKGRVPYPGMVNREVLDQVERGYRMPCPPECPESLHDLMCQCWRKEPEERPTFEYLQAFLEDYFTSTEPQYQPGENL
Sequence of Focal adhesion kinase 1 (Q05397 whole entry): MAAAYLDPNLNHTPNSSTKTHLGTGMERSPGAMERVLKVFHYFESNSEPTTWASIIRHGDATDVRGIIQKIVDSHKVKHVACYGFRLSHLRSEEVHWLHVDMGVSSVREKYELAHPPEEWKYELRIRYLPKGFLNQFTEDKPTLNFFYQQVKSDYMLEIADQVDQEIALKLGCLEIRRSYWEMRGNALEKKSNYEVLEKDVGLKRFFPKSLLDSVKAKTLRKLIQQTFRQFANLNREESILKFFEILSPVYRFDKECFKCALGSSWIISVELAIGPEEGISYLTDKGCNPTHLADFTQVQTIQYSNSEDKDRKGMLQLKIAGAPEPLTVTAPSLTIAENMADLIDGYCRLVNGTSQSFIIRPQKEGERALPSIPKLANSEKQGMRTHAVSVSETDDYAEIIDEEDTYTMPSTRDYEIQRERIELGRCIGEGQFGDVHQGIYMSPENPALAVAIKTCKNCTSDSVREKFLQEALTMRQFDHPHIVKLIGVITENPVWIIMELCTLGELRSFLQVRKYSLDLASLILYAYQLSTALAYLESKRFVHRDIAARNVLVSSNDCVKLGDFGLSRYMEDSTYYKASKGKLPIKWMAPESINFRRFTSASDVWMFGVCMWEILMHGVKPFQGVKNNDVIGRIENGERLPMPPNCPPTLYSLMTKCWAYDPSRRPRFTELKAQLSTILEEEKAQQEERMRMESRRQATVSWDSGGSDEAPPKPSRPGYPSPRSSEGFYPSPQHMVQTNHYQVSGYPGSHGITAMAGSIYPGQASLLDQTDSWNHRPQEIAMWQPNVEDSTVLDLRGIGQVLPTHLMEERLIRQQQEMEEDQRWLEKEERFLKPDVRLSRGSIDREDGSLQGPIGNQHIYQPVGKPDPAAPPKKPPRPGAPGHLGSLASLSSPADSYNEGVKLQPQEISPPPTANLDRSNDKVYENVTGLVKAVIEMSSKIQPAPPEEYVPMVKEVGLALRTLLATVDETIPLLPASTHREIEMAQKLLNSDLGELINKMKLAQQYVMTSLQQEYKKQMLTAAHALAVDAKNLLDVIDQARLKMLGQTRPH
Sequence of Cyclin-dependent kinase 4/cyclin D1 (P11802 whole entry): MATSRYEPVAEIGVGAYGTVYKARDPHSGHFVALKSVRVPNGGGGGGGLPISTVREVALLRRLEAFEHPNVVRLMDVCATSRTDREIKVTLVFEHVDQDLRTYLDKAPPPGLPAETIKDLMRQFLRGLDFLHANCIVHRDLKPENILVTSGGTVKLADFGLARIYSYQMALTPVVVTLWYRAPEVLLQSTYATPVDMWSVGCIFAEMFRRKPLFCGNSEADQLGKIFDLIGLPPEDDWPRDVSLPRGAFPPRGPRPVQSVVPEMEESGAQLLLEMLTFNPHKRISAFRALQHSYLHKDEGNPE
Sequence of Cyclin-dependent kinase 4/cyclin D1 (P24385 whole entry, further chain): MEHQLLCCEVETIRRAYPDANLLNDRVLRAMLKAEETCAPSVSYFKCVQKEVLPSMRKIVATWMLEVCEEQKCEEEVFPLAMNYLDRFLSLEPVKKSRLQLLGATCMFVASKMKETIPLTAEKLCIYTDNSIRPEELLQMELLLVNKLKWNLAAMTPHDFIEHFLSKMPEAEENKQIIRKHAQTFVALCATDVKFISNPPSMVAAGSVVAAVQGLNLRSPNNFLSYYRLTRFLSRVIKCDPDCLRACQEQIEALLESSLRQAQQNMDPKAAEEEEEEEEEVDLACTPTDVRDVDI
Sequence of Angiopoietin-1 receptor (Q02763 whole entry): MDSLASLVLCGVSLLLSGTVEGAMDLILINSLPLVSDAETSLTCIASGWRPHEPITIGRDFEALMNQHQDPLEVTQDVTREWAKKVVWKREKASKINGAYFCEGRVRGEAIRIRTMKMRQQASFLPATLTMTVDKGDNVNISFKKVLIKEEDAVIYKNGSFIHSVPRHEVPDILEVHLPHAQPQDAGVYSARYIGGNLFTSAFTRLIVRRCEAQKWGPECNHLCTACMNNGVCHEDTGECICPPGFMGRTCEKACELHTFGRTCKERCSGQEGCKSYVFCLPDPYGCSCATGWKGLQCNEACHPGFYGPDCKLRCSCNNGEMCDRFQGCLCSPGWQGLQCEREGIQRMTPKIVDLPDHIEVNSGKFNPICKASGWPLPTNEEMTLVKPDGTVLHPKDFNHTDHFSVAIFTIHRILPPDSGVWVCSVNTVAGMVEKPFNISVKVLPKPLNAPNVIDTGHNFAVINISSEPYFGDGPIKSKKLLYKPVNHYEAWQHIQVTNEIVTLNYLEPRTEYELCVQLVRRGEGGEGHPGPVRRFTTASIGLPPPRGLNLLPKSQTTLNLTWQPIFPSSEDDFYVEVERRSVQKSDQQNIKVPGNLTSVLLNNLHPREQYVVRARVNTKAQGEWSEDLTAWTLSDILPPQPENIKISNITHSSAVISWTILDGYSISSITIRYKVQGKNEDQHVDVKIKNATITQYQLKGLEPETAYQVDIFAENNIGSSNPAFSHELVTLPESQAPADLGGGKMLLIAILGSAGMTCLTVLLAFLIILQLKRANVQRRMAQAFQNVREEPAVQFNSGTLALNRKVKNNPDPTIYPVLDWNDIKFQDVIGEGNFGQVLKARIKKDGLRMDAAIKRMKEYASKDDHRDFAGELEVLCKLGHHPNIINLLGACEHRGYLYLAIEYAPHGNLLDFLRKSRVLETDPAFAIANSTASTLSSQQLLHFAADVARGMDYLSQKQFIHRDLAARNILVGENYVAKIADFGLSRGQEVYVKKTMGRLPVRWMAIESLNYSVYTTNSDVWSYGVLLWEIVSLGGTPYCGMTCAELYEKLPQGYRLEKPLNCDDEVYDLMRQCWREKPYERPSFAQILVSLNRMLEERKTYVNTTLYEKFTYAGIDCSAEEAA
Sequence of Vascular endothelial growth factor receptor 3 (P35916 whole entry, the tested form may be a part): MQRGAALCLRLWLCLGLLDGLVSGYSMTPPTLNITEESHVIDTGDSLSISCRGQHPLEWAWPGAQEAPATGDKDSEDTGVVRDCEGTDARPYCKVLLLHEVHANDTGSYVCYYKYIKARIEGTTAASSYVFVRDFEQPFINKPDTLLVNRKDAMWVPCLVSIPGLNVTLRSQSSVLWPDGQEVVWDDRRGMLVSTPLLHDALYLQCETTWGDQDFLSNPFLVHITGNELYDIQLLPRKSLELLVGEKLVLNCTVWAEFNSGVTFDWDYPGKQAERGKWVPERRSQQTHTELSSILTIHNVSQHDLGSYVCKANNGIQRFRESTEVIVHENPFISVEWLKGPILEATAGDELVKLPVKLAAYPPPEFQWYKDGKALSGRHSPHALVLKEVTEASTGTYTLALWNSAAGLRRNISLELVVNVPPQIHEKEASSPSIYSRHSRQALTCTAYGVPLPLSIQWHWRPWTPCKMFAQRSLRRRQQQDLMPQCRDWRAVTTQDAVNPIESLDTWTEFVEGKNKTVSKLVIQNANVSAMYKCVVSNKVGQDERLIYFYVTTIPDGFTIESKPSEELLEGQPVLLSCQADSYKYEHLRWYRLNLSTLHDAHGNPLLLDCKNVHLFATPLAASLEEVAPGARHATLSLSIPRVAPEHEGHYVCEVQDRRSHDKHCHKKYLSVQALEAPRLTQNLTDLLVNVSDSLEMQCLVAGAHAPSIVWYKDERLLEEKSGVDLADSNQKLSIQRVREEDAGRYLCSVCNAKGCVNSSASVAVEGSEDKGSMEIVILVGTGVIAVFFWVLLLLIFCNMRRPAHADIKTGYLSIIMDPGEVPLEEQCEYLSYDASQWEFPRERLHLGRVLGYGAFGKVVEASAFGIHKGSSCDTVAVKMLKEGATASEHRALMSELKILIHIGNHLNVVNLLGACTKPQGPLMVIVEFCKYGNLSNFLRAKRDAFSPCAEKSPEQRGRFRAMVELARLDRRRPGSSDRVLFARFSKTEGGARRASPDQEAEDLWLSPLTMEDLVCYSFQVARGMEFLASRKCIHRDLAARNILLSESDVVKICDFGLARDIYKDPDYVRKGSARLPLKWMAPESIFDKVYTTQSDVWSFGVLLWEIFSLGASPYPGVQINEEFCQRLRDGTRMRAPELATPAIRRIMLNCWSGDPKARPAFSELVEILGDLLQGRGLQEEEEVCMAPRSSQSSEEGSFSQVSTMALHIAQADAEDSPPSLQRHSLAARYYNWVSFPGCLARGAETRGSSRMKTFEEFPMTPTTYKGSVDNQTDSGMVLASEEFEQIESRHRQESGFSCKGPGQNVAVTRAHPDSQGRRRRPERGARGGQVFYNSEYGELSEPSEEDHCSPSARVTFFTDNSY
Sequence of Aurora kinase B (Q96GD4 whole entry): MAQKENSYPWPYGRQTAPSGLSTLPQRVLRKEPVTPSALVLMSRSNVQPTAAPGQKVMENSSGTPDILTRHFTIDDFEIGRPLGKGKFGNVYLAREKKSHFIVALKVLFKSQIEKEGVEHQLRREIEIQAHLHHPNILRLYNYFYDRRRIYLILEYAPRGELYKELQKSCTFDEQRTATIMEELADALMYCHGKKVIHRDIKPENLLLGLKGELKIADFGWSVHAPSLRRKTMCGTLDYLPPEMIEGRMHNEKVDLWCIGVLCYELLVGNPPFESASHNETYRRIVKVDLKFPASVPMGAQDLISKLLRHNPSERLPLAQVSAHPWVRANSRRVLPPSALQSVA

| IC50 [5] [µM] | IC50 [6] [µM] | IC50 [8] [µM] | IC50 [9] [µM] | IC50 [11] [µM] | Structure (SMILES) | inhibition [1] [%] | Activity [2] [%] | Activity [3] | Activity [4] [%] | IC50 [7] [µM] | IC50 [10] [µM] | IC50 [12] [µM] | IC50 [13] [µM] | IC50 [14] [µM] | IC50 [15] [µM] | IC50 [16] [µM] | IC50 [17] [µM] | IC50 [18] [µM] |
| --- | --- | --- | --- | --- | --- | --- | --- | --- | --- | --- | --- | --- | --- | --- | --- | --- | --- | --- |
| 0.037 | 46 | 14 | 5.2 | – | COc1cc(C2=C(c3c[nH]c4ccccc34)CNC2=O)cc(OC)c1OC | 88 | 42.1 | 0.27 | 25 | 32 | 9.5 | – | – | – | – | – | – | – |
| 9.4 | 2.1 | 41 | 34 | 1.8 | COc1cc(C2=C(c3c[nH]c4ccccc34)C(=O)NC2)cc(OC)c1OC | 34 | – | 2.56 | – | – | – | 30 | – | – | – | – | – | – |
| 2.5 | – | – | 25 | 34 | COc1cc(C2=C(c3cn(CC(O)CO)c4ccccc34)CNC2=O)cc(OC)c1OC (configuration not stated) | – | – | – | – | – | – | – | 40 | – | – | – | – | – |
| 8.7 | 4.9 | – | – | 2 | COc1ccc(C2=C(c3c[nH]c4ccccc34)C(=O)NC2)cc1 | – | – | – | – | – | – | 35 | – | – | – | – | – | – |

| Structure (SMILES) | IC50 [5] [µM] | IC50 [6] [µM] | IC50 [8] [µM] | IC50 [9] [µM] | IC50 [11] [µM] | inhibition [1] [%] | Activity [2] [%] | Activity [3] | Activity [4] [%] | IC50 [7] [µM] | IC50 [10] [µM] | IC50 [12] [µM] | IC50 [13] [µM] | IC50 [14] [µM] | IC50 [15] [µM] | IC50 [16] [µM] | IC50 [17] [µM] | IC50 [18] [µM] |
| --- | --- | --- | --- | --- | --- | --- | --- | --- | --- | --- | --- | --- | --- | --- | --- | --- | --- | --- |
| COc1cc(C2=C(c3cn(C)c4ccccc34)C(=O)NC2)cc(OC)c1OC | 11 | 9.8 | – | – | 4.9 | – | – | – | – | – | 50 | 40 | – | 42 | 50 | 47 | – | – |
| COc1cc(C2=C(c3cn(COC(C)(C)C)c4ccccc34)CNC2=O)cc(OC)c1OC | 4.8 | 43 | 4.4 | 11 | – | – | – | – | – | 9.6 | 28 | 27 | 38 | 23 | 38 | 27 | 20 | 29 |
